The structures appear in SMILES notation. The source made the active and inactive calls. The rule behind the calls is not given here.

Assay [1] relates to Brain. Kind of assay: Antioxidant activity against toxin solution-induced lipid peroxidation in Sprague-Dawley rat brain homogenates assessed as free MDA levels per mg of tissue at 0.01 by TBARS assay. The format is functional, tissue-based. The method in brief:
(§1)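 Adult Sprague Dawley rat brains (200–250 g) homogenised 10% (w/v) in PBS, pH 7.4. Peroxidation induced with toxin solution (0.5 mM H2O2, 0.488 mM FeCl3, 0.14 mM ascorbic acid, 2:1:1). Compounds given in 10% DMSO final, with a 10% DMSO blank. BHT, TCA and TBA added, then 60 °C incubation, ice cooling and butanol extraction. A530 read; nmol MDA equivalents/mg tissue from a TMP curve.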

A short description of assay [2]: Antioxidant activity assessed as AAPH-induced peroxyl radical scavenging activity at 1 mM by ORAC assay. The format is functional.
Assay [3] can be described thus: Antioxidant activity assessed as trolox equivalents ratio of ferric ion reducing activity using fe3+-TPTZ at 0.1 mM by FRAP assay. The assay is classed as functional. The method in brief:
(§2)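 Compound in 10% DMSO (final) was mixed with FRAP reagent (300 mM acetate buffer pH 3.6, 10 mM TPTZ in 40 mM HCl, 20 mM FeCl3, 10:1:1). Reading at 37 °C, 595 nm, after a 3 min lag, then every 6 min to 33 min. Value at 33 min expressed as percent of the 0.1 mM Trolox standard. DMSO/reagent blank subtracted. Triplicates.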

Assay [4] in a line: Antioxidant activity assessed as trolox equivalents ratio of AAPH-induced peroxyl radical scavenging activity at 0.1 mM by ORAC assay. The format is functional. The method in brief: (§3)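 Peroxyl scavenging in 75 mM potassium phosphate, pH 7.4. Compound in 10% DMSO (final) was mixed with 112 nM fluorescein, and 36 mM AAPH (final) was added. Fluorescence (ex 485/em 530 nm) was read every 5 min for 3 h. AUC was converted to Trolox equivalents against a Trolox curve (0–20 µM, duplicates). DMSO blank was subtracted. Mean of triplicates.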

Assay [5] can be described thus: Antioxidant activity assessed as trolox equivalents ratio of ferric ion reducing activity using fe3+-TPTZ at 0.001 mM by FRAP assay. The assay is classed as functional. The method in brief:
as §2

Assay [6] relates to Brain. As to the kind of experiment: Antioxidant activity against toxin solution-induced lipid peroxidation in Sprague-Dawley rat brain homogenates assessed as free MDA levels per mg of tissue at 1 by TBARS assay. The format is functional, tissue-based. A digest of the protocol: as §1
The subject of assay [7] is Brain. As to the kind of experiment: Antioxidant activity against toxin solution-induced lipid peroxidation in Sprague-Dawley rat brain homogenates assessed as free MDA levels per mg of tissue at 0.001 by TBARS assay. The assay is classed as functional, tissue-based.
Assay [8] is described as follows: Antioxidant activity assessed as ferric ion reducing activity using fe3+-TPTZ at 1 mM by FRAP assay. The format is functional.
Assay [9] has as its system Brain. As to the kind of experiment: Antioxidant activity against toxin solution-induced lipid peroxidation in Sprague-Dawley rat brain homogenates assessed as free MDA levels per mg of tissue at 0.1 by TBARS assay. The format is functional, tissue-based. The method in brief:
as §1

A short description of assay [10]: Antioxidant activity assessed as trolox equivalents ratio of ferric ion reducing activity using fe3+-TPTZ at 0.01 mM by FRAP assay. The format is functional. The method in brief: as §2
A short description of assay [11]: Antioxidant activity assessed as trolox equivalents ratio of AAPH-induced peroxyl radical scavenging activity at 0.001 mM by ORAC assay. The assay is classed as functional. A digest of the protocol:
as §3

Assay [12] can be described thus: Antioxidant activity assessed as trolox equivalents ratio of AAPH-induced peroxyl radical scavenging activity at 0.01 mM by ORAC assay. The format is functional. The method in brief:
as §3

`Oc1cc(-c2ccccc2)nc2ccccc12`: the Activity turned out to be 0.91 nmol in the assay on Brain [1], 0.87 nmol with Brain [6] and 0.87 nmol in the assay with Brain [9]. The result (in assay [2]; in the assay on Brain [7]; in assay [8]) was inactive. Besides, the Ratio was found to be 4.79 in assay [3], 1.91 in assay [4], 0.53 in [5] and 1.06 in assay [10].
For the molecule `c1ccc2ncccc2c1`, the Activity in the assay on Brain [1] was 0.8 nmol; with Brain [6], 0.73 nmol; with Brain [9] it was 0.77 nmol. Moreover, the Ratio in [11] worked out at 1.4; in assay [3], 0.98; in assay [5], 1.97; in assay [10], 2.42. Also, the outcome (in assay [2]; in the assay with Brain [7]; in [8]) was inactive.
Regarding `Oc1ccnc2ccccc12`, the Activity was 0.93 nmol in the assay on Brain [1], 0.77 nmol in the assay with Brain [6] and 0.92 nmol with Brain [9]. For the same molecule, the Ratio is 1.5 in assay [11], 0.23 in assay [3], 2.82 in [5] and 1.69 in assay [10]. The outcome (in assay [2]; in the assay with Brain [7]; in [8]) was inactive.
As for `Oc1ccc2nc(-c3ccccc3)cc(O)c2c1`, the results for the Activity in the assay with Brain [1], in the assay on Brain [6] and with Brain [9] were 0.48 nmol, 0.05 nmol and 0.31 nmol, respectively. The Ratio in assay [11] worked out at 12.3; in assay [3] it was 58.9; in assay [4], 58.3; in [5], 2.14; in assay [12], 29; in assay [10], 9.53. In addition, the outcome (in assay [2]; with Brain [7]; in [8]) was inactive.
In the case of `O=c1cc(-c2ccccc2)oc2cc(O)ccc12`, the Activity in the assay on Brain [1] stood at 0.42 nmol; in the assay on Brain [6], 0.91 nmol; in the assay on Brain [9], 0.48 nmol. The outcome (in assay [2]; in the assay with Brain [7]; in assay [8]) was inactive. Moreover, the Ratio is 15.1 in assay [3], 2.04 in [5] and 2.52 in assay [10].
Consider `O=c1cc(-c2ccccc2)oc2ccccc12`, for which the Activity is 0.78 nmol in the assay on Brain [1], 0.83 nmol in the assay with Brain [6] and 0.87 nmol in the assay on Brain [9]. The Ratio in assay [2] turned out to be 2.4; in [5], 0.2; in [8], 2.72; in assay [12], 1.51; in assay [10] it was 3.73. The result (in assay [3]; in assay [4]; in the assay with Brain [7]) was inactive.
Consider `Oc1ccc2c(O)cc(-c3ccccc3)nc2c1`, for which the Activity in the assay with Brain [1] was 0.69 nmol; with Brain [6], 0.72 nmol; in the assay with Brain [9], 0.71 nmol. The Ratio was 15.3 in assay [11]; 1.41 in assay [3]; 57.5 in assay [4]; -3.48 in assay [5]; 26.4 in [12]; -1.26 in assay [10]. In addition, the outcome (in assay [2]; in the assay with Brain [7]; in assay [8]) was inactive.
Consider `O=c1cc(-c2ccccc2)oc2ccc(O)cc12`, for which the Activity was determined as 0.82 nmol in the assay on Brain [1], 0.63 nmol with Brain [6] and 0.79 nmol in the assay on Brain [9]. Moreover, the Ratio is 21.4 in assay [11]; 59 in assay [4]; 1.84 in assay [5]; 37.1 in assay [12]; 2.47 in [10]. The outcome (in assay [2]; in the assay on Brain [7]; in assay [8]) was inactive.
Consider `Oc1cccc2cccnc12`, for which the Activity in the assay with Brain [1] was found to be 0.93 nmol; in the assay on Brain [6], 0.07 nmol; in the assay with Brain [9] it was 0.83 nmol. Besides, the Ratio in assay [11] worked out at 10.2; in [3] it was 15.4; in [4], 55.4; in assay [5] it was 2.65; in [12], 30.5; in assay [10], 3.68. Further, the outcome (in assay [2]; in the assay on Brain [7]; in assay [8]) was inactive.
On to `Oc1cc(-c2ccccc2)nc2c(O)cccc12`, for which the Activity in the assay with Brain [1] was 0.58 nmol; in the assay with Brain [6], 0.27 nmol; in the assay with Brain [9] it was 0.49 nmol. The Ratio in [11] amounted to 9.18; in [3], 97.7; in [4], 65.4; in [5], 3.56; in assay [12], 26.1; in [10], 25.5. Moreover, the result (in assay [2]; in the assay with Brain [7]; in assay [8]) was inactive.

The values above are taken from ChEMBL document CHEMBL1932942, “Antioxidant properties of 4-quinolones and structurally related flavones” (Bioorg Med Chem, 2012).
